Test results reported in ChEMBL document CHEMBL3603808, “Discovery and structure of a new inhibitor scaffold of the autophagy initiating kinase ULK1” (Bioorg Med Chem, 2015).

Key:
[1] = target: T1, Serine/threonine-protein kinase ULK2 (Homo sapiens, UniProt Q8IYT8); experiment: Inhibition of SUMO-tagged ULK2 (unknown origin) kinase domain expressed in KRX cells using [32P]-gamma-ATP and myelin basic protein substrate incubated for 7 mins; assay type: single protein
T1 sequence (Q8IYT8 whole entry): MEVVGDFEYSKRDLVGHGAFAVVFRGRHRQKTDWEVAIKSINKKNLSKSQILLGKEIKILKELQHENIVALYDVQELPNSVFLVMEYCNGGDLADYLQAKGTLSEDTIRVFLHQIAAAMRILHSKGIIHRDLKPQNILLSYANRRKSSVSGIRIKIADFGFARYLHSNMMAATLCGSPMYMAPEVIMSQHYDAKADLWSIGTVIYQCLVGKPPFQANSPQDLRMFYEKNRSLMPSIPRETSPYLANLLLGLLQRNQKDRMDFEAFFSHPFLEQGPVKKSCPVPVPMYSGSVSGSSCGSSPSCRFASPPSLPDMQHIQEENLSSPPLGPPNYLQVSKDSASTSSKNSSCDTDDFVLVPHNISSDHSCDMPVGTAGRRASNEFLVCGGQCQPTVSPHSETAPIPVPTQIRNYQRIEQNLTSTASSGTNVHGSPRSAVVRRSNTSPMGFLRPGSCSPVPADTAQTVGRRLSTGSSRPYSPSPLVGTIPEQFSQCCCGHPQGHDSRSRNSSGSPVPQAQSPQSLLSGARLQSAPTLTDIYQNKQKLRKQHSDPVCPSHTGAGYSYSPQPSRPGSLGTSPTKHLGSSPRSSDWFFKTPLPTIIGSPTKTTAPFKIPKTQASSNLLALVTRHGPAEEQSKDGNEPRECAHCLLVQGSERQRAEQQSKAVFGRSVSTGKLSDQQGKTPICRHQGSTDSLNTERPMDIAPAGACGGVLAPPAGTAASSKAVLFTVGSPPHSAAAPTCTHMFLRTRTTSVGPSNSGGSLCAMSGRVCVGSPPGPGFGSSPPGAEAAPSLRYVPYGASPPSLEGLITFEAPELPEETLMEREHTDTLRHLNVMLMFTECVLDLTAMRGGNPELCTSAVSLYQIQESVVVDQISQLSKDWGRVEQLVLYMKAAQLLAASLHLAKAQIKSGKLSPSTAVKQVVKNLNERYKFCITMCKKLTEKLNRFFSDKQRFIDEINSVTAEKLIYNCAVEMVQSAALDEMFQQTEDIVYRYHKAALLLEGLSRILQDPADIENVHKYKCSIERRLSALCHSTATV
In short: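 Enzyme at 5 nM with 50 µM cold ATP, 0.05 µCi/µl 32P-γ-ATP and 20 µM myelin basic protein as substrate. Reactions were spotted onto nitrocellulose, washed three times in 1% phosphoric acid, dried and imaged by phosphorimager. IC50 from curve fitting; duplicate.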

[2] = target: T2, 3-phosphoinositide-dependent protein kinase 1 (Homo sapiens, UniProt O15530); experiment: Inhibition of recombinant PDK1 (unknown origin) using PDK1tide substrate incubated for 7 mins
T2 sequence (O15530 whole entry): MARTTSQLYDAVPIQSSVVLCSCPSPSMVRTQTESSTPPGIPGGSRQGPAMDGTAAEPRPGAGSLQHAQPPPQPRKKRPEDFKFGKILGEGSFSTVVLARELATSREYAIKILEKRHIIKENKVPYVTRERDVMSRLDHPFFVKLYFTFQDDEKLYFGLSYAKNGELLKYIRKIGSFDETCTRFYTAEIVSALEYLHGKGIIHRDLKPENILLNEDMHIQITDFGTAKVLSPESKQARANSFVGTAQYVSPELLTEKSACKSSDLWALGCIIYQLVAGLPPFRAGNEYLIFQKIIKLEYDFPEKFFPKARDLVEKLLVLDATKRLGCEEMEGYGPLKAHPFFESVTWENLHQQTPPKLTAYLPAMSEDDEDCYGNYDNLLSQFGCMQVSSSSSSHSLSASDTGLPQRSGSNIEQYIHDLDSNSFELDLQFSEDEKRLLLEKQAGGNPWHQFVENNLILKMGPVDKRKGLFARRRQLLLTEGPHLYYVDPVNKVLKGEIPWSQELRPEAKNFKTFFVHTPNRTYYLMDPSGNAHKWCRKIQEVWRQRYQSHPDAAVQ
In short: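 Recombinant PDK1 at 5 nM with 50 µM synthetic PDK1tide in 50 mM HEPES pH 7.5, 10 mM MgCl2, 1 mg/ml BSA, 0.02% Triton-X and 50 µM DTT. Stopped after 7 min by spotting onto nitrocellulose, washed three times in 1% phosphoric acid and phosphorimaged. IC50 from curve fitting; duplicate.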

[3] = target: Tyrosine-protein kinase SYK (Homo sapiens) (UniProt P43405); experiment: Inhibition of SYK (unknown origin) at 2 uM by radioactive filter-binding assay
In short: (§1)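 Panel profiling of one compound against 50 kinases, carried out in duplicate at the International Centre for Protein Kinase Profiling. Radioactive filter-binding format.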

[4] = target: Serine/threonine-protein kinase TBK1 (Homo sapiens) (UniProt Q9UHD2); experiment: Inhibition of TBK1 (unknown origin) at 2 uM by radioactive filter-binding assay; in short: as §1
[5] = target: Serine/threonine-protein kinase PAK 4 (Homo sapiens) (UniProt O96013); experiment: Inhibition of PAK4 (unknown origin) at 2 uM by radioactive filter-binding assay; in short: as §1
[6] = target: Tyrosine-protein kinase JAK2 (Homo sapiens) (UniProt O60674); experiment: Inhibition of JAK2 (unknown origin) at 2 uM by radioactive filter-binding assay; in short: as §1
[7] = target: Dual specificity mitogen-activated protein kinase kinase 1 (Homo sapiens) (UniProt Q02750); experiment: Inhibition of MKK1 (unknown origin) at 2 uM by radioactive filter-binding assay; in short: as §1
[8] = target: Serine/threonine-protein kinase N2 (Homo sapiens) (UniProt Q16513); experiment: Inhibition of PRK2 (unknown origin) at 250 nM by radioactive filter-binding assay; in short: as §1
[9] = target: Serine/threonine-protein kinase Sgk1 (Homo sapiens) (UniProt O00141); experiment: Inhibition of SGK1 (unknown origin) at 250 nM by radioactive filter-binding assay; in short: as §1
[10] = target: Serine/threonine-protein kinase D1 (Homo sapiens) (UniProt Q15139); experiment: Inhibition of PKD1 (unknown origin) at 250 nM by radioactive filter-binding assay; in short: as §1
[11] = target: Mitogen-activated protein kinase kinase kinase 7 (Homo sapiens) (UniProt O43318); experiment: Inhibition of TAK1 (unknown origin) at 250 nM by radioactive filter-binding assay; in short: as §1
Mitogen-activated protein kinase kinase kinase 7 (Homo sapiens), sequence (O43318 whole entry): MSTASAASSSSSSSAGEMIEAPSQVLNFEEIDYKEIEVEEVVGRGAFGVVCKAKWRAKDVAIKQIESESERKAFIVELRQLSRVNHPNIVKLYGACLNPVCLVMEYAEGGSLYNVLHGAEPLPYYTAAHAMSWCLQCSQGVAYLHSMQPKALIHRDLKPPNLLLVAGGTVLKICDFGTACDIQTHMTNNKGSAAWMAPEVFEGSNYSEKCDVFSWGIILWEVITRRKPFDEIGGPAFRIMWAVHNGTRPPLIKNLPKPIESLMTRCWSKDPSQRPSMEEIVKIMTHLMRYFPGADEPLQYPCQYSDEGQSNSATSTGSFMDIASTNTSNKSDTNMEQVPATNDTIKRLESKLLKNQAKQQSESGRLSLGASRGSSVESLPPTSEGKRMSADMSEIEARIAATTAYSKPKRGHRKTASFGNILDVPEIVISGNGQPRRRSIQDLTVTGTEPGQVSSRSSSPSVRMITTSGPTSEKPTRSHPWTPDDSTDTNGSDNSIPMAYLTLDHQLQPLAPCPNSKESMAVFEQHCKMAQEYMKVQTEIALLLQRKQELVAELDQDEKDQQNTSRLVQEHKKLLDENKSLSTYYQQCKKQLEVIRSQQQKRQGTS

Serine/threonine-protein kinase N2 (Homo sapiens), sequence (Q16513 whole entry, looked up): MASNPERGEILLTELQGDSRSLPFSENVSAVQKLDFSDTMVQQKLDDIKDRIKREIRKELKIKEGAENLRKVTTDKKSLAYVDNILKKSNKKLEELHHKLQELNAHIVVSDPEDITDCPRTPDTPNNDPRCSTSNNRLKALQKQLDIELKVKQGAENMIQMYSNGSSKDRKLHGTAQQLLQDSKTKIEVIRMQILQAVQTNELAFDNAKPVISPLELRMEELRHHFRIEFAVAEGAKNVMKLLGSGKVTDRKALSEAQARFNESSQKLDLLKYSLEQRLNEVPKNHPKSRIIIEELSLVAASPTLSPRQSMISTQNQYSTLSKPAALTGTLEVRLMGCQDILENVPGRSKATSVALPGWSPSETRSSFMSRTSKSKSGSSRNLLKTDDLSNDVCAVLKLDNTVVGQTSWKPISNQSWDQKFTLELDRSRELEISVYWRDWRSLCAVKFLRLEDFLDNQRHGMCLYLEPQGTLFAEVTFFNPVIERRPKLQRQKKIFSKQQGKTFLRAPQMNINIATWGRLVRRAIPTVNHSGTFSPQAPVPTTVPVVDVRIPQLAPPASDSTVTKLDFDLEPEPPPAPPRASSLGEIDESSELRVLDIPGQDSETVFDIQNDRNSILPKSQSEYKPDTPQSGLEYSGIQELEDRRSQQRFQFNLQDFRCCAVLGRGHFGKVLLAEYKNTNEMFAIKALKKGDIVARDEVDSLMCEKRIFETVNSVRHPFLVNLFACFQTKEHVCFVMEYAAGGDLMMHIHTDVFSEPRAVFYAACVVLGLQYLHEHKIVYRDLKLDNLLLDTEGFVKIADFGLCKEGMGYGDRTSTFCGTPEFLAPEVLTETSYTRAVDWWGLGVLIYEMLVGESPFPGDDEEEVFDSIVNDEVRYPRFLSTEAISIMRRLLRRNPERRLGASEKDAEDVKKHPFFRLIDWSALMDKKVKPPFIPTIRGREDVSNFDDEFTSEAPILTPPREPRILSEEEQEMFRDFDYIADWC
Serine/threonine-protein kinase TBK1 (Homo sapiens), sequence (Q9UHD2 whole entry): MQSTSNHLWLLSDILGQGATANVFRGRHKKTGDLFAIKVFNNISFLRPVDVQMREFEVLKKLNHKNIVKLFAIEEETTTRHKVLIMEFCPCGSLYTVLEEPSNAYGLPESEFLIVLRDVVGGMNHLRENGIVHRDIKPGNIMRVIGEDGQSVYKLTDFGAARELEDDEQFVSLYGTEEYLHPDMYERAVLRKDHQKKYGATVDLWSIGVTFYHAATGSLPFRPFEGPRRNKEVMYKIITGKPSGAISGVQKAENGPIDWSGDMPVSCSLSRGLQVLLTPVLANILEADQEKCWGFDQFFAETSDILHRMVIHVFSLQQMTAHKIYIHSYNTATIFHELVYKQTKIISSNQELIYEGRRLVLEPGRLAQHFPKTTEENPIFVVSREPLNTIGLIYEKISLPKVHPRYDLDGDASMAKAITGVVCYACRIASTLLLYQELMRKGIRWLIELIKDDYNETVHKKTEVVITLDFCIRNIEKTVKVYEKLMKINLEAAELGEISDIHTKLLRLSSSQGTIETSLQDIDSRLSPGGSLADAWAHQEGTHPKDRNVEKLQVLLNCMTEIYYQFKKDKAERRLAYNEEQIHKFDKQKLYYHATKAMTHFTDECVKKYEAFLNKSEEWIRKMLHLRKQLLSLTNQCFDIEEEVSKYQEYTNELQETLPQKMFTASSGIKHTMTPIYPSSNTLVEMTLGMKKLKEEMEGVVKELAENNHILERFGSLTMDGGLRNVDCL
Serine/threonine-protein kinase Sgk1 (Homo sapiens), sequence (O00141 whole entry): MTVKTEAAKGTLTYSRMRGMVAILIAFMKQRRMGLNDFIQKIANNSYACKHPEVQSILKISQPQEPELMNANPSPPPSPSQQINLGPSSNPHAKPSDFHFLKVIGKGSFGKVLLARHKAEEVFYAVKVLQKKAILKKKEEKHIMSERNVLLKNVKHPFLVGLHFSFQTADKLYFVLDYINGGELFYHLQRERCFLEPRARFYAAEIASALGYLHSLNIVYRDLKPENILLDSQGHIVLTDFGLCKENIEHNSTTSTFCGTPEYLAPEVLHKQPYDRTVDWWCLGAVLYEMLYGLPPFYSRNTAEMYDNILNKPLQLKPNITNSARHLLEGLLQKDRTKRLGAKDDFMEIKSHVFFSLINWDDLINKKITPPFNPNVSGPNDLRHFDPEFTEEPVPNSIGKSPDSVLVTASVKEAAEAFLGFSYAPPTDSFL
Dual specificity mitogen-activated protein kinase kinase 1 (Homo sapiens), sequence (Q02750 whole entry): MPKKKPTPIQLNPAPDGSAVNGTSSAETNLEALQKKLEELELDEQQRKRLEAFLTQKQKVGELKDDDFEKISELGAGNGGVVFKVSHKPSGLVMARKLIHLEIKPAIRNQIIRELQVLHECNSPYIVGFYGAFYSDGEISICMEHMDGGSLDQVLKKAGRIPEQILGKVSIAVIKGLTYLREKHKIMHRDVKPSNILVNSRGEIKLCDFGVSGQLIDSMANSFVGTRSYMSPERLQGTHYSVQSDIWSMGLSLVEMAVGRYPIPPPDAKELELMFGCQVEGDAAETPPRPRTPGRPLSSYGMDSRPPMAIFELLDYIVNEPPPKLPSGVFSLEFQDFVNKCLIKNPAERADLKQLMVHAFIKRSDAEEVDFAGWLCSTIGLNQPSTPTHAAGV
Serine/threonine-protein kinase D1 (Homo sapiens), sequence (Q15139 whole entry): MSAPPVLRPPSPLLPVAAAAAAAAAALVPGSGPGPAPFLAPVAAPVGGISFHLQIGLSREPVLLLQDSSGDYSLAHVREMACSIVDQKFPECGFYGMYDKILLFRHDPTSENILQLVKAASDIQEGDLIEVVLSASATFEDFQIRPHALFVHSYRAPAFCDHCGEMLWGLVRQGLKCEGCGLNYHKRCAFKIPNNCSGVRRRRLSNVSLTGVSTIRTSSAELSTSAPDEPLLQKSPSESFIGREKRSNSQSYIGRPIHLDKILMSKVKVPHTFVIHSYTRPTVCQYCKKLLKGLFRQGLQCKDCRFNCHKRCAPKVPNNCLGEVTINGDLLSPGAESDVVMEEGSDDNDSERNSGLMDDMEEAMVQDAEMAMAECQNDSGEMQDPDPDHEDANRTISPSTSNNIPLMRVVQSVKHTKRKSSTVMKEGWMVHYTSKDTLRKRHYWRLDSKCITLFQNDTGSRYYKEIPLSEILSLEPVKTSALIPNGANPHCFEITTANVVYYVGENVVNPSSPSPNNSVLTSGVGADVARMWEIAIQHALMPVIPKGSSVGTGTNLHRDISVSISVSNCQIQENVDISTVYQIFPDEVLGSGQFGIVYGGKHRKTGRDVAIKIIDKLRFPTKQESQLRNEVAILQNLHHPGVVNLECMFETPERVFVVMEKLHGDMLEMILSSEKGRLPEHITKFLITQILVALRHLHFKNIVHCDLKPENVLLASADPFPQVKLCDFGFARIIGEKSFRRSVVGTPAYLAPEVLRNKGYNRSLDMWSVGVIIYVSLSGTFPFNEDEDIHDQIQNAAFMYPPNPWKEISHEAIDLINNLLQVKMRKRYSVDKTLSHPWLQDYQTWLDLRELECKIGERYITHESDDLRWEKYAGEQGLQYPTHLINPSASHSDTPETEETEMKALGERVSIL
Serine/threonine-protein kinase PAK 4 (Homo sapiens), sequence (O96013 whole entry, looked up): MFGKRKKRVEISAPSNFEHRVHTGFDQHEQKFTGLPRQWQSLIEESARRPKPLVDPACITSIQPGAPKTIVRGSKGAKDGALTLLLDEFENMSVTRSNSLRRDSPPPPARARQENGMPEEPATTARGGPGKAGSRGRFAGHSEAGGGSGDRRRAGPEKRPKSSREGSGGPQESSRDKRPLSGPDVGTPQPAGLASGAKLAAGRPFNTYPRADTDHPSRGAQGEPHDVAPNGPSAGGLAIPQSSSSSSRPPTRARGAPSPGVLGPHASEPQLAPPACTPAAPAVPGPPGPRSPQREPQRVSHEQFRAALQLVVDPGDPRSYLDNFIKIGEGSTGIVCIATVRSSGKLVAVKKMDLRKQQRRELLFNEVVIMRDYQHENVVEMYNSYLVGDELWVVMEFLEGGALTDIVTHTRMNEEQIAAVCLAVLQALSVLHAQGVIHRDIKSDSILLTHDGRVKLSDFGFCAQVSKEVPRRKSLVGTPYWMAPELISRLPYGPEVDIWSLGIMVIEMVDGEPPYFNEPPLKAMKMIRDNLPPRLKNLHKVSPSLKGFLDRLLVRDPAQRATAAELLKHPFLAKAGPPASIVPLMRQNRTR

| IC50 [1] [µM] | IC50 [2] [µM] | inhibition [3] [%] | inhibition [4] [%] | inhibition [5] [%] | inhibition [6] [%] | inhibition [7] [%] | inhibition [8] [%] | inhibition [9] [%] | inhibition [10] [%] | inhibition [11] [%] | SMILES |
| --- | --- | --- | --- | --- | --- | --- | --- | --- | --- | --- | --- |
| 0.36 | 0.71 | > 80 | > 80 | > 80 | > 80 | > 80 | – | – | – | – | NCCCNc1nc(Nc2cccc(NC(=O)N3CCCC3)c2)ncc1I |
| 0.013 | 0.42 | – | – | – | – | – | > 80 | > 80 | > 80 | > 80 | c1ccc2c(Nc3cc(C4CCC4)[nH]n3)nc(Nc3ccc4[nH]cnc4c3)nc2c1 |
